# Source: ChEMBL document CHEMBL1275524, “Activities of antifungal agents against yeasts and filamentous fungi: assessment according to the methodology of the European Committee on Antimicrobial Susceptibility Testing” (2008)
# Key:
# [1] = tested on: Meyerozyma guilliermondii; experiment: Antifungal activity against Candida guilliermondii by EUCAST method; type: functional
# How it was run: (§1)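 Broth microdilution in flat-bottom plates in RPMI 1640 with 2% glucose; inoculum 0.5 × 105 to 2.5 × 10^5 CFU/ml. MICs were read spectrophotometrically at 24 h. AMB endpoint: ≥90% growth reduction vs drug-free control well. Azole and CPF endpoint: 50% reduction in optical density. MFC was taken as the lowest concentration giving 99% killing.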
# Aspergillus niger [2] = experiment: Antifungal activity against Aspergillus niger; type: functional
# Cunninghamella [3] = experiment: Antifungal activity against Cunninghamella species by EUCAST method; type: functional
# Talaromyces marneffei = experiment: Antifungal activity against Penicillium marneffei; type: functional
# Geotrichum candidum [4] = experiment: Antifungal activity against Geotrichum candidum by EUCAST method; type: functional
# [5] = Antifungal activity against Rhizopus microsporus var. oligosporus; type: functional
# How it was run: (§2)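 Broth microdilution following the EUCAST reference procedure for spore-forming moulds, in flat-bottom plates with RPMI 1640 plus 2% glucose. Inoculum was 2 × 10^5 to 5 × 10^5 CFU/ml. MICs were read visually at 24 and 48 h as 100% growth reduction versus a drug-free control for polyenes and azoles. MEC was used for caspofungin. Tests were run in duplicate and repeated twice.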
# Penicillium sp. = experiment: Antifungal activity against Penicillium species; type: functional
# Aspergillus terreus [6] = experiment: Antifungal activity against Aspergillus terreus; type: functional
# Geotrichum candidum [7] = experiment: Antifungal activity against Geotrichum candidum; type: functional
# Aspergillus terreus [8] = experiment: Antifungal activity against Aspergillus terreus by EUCAST method; type: functional
# Lomentospora prolificans = experiment: Antifungal activity against Scedosporium prolificans; type: functional; how it was run: as §2
# Aspergillus flavus [9] = experiment: Antifungal activity against Aspergillus flavus; type: functional
# Absidia = experiment: Antifungal activity against Absidia species; type: functional
# Pichia kudriavzevii [10] = experiment: Antifungal activity against Candida krusei by EUCAST method; type: functional; how it was run: as §1
# Saccharomyces cerevisiae [11] = experiment: Antifungal activity against Saccharomyces cerevisiae; type: functional
# How it was run: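 Broth microdilution following EUCAST for fermentative yeasts, in flat-bottom plates with RPMI 1640 plus 2% glucose. Inoculum was 0.5 × 10^5 to 2.5 × 10^5 CFU/ml. End points were read spectrophotometrically at 24 h: ≥90% growth reduction versus a drug-free control for amphotericin B, and 50% OD reduction for azoles and caspofungin. MFC was the lowest concentration giving 99% killing.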
# [12] = Antifungal activity against Cryptococcus neoformans var. neoformans by EUCAST method; type: functional; details: Cryptococcus deneoformans
# How it was run: (§3)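 EUCAST yeast microdilution, modified for nonfermentative yeasts: plates were sealed and agitated at 350 rpm and 30°C for 48 h.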
# Curvularia lunata = experiment: Antifungal activity against Curvularia lunata; type: functional
# Curvularia australiensis = experiment: Antifungal activity against Bipolaris australiensis; type: functional
# How it was run: (§4)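 Dematiaceous fungi were tested by the EUCAST spore-forming mold reference procedure: flat-bottom microdilution plates, RPMI 1640 plus 2% glucose, inoculum 2 × 105 to 5 × 10^5 CFU/ml. Endpoints were read visually at 24 and 48 h. Polyenes and azoles: 100% growth reduction vs drug-free control. CPF: minimum effective concentration. Run in duplicate and repeated twice.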
# Candida parapsilosis [13] = experiment: Antifungal activity against Candida parapsilosis; type: functional; details: Lodderomyces parapsilosis; how it was run: as §1
# Cryptococcus gattii [14] = experiment: Antifungal activity against Cryptococcus neoformans var. gattii; type: functional, Cryptococcus bacillisporus; how it was run: as §3
# Pichia kudriavzevii [15] = experiment: Antifungal activity against Candida krusei; type: functional
# How it was run: (§5)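 EUCAST broth microdilution for yeasts in flat-bottom plates, RPMI 1640 with 2% glucose, inoculum 0.5 × 105 to 2.5 × 10^5 CFU/ml. […] MFC is the lowest concentration giving 99% killing.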
# Rhizopus = experiment: Antifungal activity against Rhizopus species; type: functional; how it was run: as §2
# Sporothrix schenckii = experiment: Antifungal activity against Sporothrix schenckii; type: functional; how it was run: as §2
# Clavispora lusitaniae [16] = experiment: Antifungal activity against Candida lusitaniae by EUCAST method; type: functional; how it was run: as §1
# Fusarium oxysporum = experiment: Antifungal activity against Fusarium oxysporum; type: functional
# Candida tropicalis [17] = experiment: Antifungal activity against Candida tropicalis; type: functional; how it was run: as §1
# Trichosporon inkin [18] = experiment: Antifungal activity against Trichosporon inkin by EUCAST method; type: functional
# How it was run: (§6)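 Nonfermentative yeasts were tested by the EUCAST microdilution recommendations with one change: plates were sealed and agitated at 350 rpm and 30°C for 48 h.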
# Saccharomyces cerevisiae [19] = experiment: Antifungal activity against Saccharomyces cerevisiae by EUCAST method; type: functional; how it was run: as §5
# [20] = Antifungal activity against Cryptococcus neoformans var. neoformans; type: functional; details: Cryptococcus deneoformans; how it was run: as §3
# Cryptococcus gattii [21] = experiment: Antifungal activity against Cryptococcus neoformans var. gattii by EUCAST method; type: functional, Cryptococcus bacillisporus; how it was run: as §3
# Fusarium solani = experiment: Antifungal activity against Fusarium solani; type: functional
# Nakaseomyces glabratus [22] = experiment: Antifungal activity against Candida glabrata by EUCAST method; type: functional; how it was run: as §1
# Trichosporon asahii [23] = experiment: Antifungal activity against Trichosporon asahii; type: functional; how it was run: as §6
# Mucor hiemalis = experiment: Antifungal activity against Mucor hiemalis; type: functional
# Aspergillus fumigatus [24] = experiment: Antifungal activity against Aspergillus fumigatus by EUCAST method; type: functional
# Rhizomucor = experiment: Antifungal activity against Rhizomucor species; type: functional
# Scedosporium apiospermum = experiment: Antifungal activity against Scedosporium apiospermum; type: functional; how it was run: as §2
# Candida albicans [25] = experiment: Antifungal activity against Candida albicans by EUCAST method; type: functional; how it was run: as §1
# Aspergillus fumigatus [26] = experiment: Antifungal activity against Aspergillus fumigatus; type: functional
# Aspergillus niger [27] = experiment: Antifungal activity against Aspergillus niger by EUCAST method; type: functional
# Candida tropicalis [28] = experiment: Antifungal activity against Candida tropicalis by EUCAST method; type: functional; how it was run: as §1
# Trichosporon asahii [29] = experiment: Antifungal activity against Trichosporon asahii by EUCAST method; type: functional; how it was run: as §6
# Nakaseomyces glabratus [30] = experiment: Antifungal activity against Candida glabrata; type: functional; how it was run: as §1
# [31] = tested on: Meyerozyma guilliermondii; experiment: Antifungal activity against Candida guilliermondii; type: functional; how it was run: as §1
# Candida parapsilosis [32] = experiment: Antifungal activity against Candida parapsilosis by EUCAST method; type: functional; details: Lodderomyces parapsilosis; how it was run: as §1
# Cunninghamella [33] = experiment: Antifungal activity against Cunninghamella species; type: functional
# Clavispora lusitaniae [34] = experiment: Antifungal activity against Candida lusitaniae; type: functional; how it was run: as §1
# [35] = Antifungal activity against Rhinocladiella aquaspersa; type: functional; how it was run: as §4
# Aspergillus flavus [36] = experiment: Antifungal activity against Aspergillus flavus by EUCAST method; type: functional
# Lichtheimia corymbifera = experiment: Antifungal activity against Absidia corymbifera; type: functional
# Mucor = experiment: Antifungal activity against Mucor species; type: functional
# Rhizopus arrhizus = experiment: Antifungal activity against Rhizopus oryzae; type: functional; how it was run: as §2
# Trichosporon inkin [37] = experiment: Antifungal activity against Trichosporon inkin; type: functional; how it was run: as §6
# Candida albicans [38] = experiment: Antifungal activity against Candida albicans; type: functional; how it was run: as §1
smiles,measurement,setting,value
C[C@@H](c1ncncc1F)[C@](O)(Cn1cncn1)c1ccc(F)cc1F [VORICONAZOLE],MIC,[1],0.24 µg/mL
same,MFC,Aspergillus niger [2],2 µg/mL
same,MIC,Cunninghamella [3],> 8 µg/mL
same,MFC,Talaromyces marneffei,> 8 µg/mL
same,MIC,Geotrichum candidum [4],0.25 µg/mL
same,MFC,[5],> 8 µg/mL
same,MFC,Penicillium sp.,> 8 µg/mL
same,MFC,Aspergillus terreus [6],1 µg/mL
same,MFC,Geotrichum candidum [7],> 4 µg/mL
same,MIC,Aspergillus terreus [8],0.29 µg/mL
same,MFC,Lomentospora prolificans,> 8 µg/mL
same,MFC,Aspergillus flavus [9],1 µg/mL
same,MFC,Absidia,> 8 µg/mL
same,MIC,Pichia kudriavzevii [10],0.53 µg/mL
same,MFC,Saccharomyces cerevisiae [11],> 4 µg/mL
same,MIC,[12],0.05 µg/mL
same,MFC,Curvularia lunata,> 8 µg/mL
same,MFC,Curvularia australiensis,> 8 µg/mL
same,MFC,Candida parapsilosis [13],0.06 µg/mL
same,MFC,Cryptococcus gattii [14],0.125 µg/mL
same,MFC,Pichia kudriavzevii [15],0.5 µg/mL
same,MFC,Rhizopus,> 8 µg/mL
same,MFC,Sporothrix schenckii,> 8 µg/mL
same,MIC,Clavispora lusitaniae [16],0.07 µg/mL
same,MFC,Fusarium oxysporum,> 8 µg/mL
same,MFC,Candida tropicalis [17],0.12 µg/mL
same,MIC,Trichosporon inkin [18],0.05 µg/mL
same,MIC,Saccharomyces cerevisiae [19],0.29 µg/mL
same,MFC,[20],0.06 µg/mL
same,MIC,Cryptococcus gattii [21],0.05 µg/mL
same,MFC,Fusarium solani,> 8 µg/mL
same,MIC,Nakaseomyces glabratus [22],1.66 µg/mL
same,MFC,Trichosporon asahii [23],> 8 µg/mL
same,MFC,Mucor hiemalis,> 8 µg/mL
same,MIC,Aspergillus fumigatus [24],0.36 µg/mL
same,MFC,Rhizomucor,> 8 µg/mL
same,MFC,Scedosporium apiospermum,> 8 µg/mL
same,MIC,Candida albicans [25],0.13 µg/mL
same,MFC,Aspergillus fumigatus [26],0.5 µg/mL
same,MIC,Aspergillus niger [27],0.33 µg/mL
same,MIC,Candida tropicalis [28],0.48 µg/mL
same,MIC,Trichosporon asahii [29],0.04 µg/mL
same,MFC,Nakaseomyces glabratus [30],> 4 µg/mL
same,MFC,[31],0.25 µg/mL
same,MIC,Candida parapsilosis [32],0.08 µg/mL
same,MFC,Cunninghamella [33],> 8 µg/mL
same,MFC,Clavispora lusitaniae [34],0.06 µg/mL
same,MFC,[35],> 8 µg/mL
same,MIC,Aspergillus flavus [36],0.41 µg/mL
same,MFC,Lichtheimia corymbifera,> 8 µg/mL
same,MFC,Mucor,> 8 µg/mL
same,MFC,Rhizopus arrhizus,> 8 µg/mL
same,MFC,Trichosporon inkin [37],0.03 µg/mL
same,MFC,Candida albicans [38],0.06 µg/mL
